Reference: ChEMBL document CHEMBL4196108, “5-Aroylindoles Act as Selective Histone Deacetylase 6 Inhibitors Ameliorating Alzheimer's Disease Phenotypes” (J Med Chem, 2018)
pIC50: −log10 of the molar value. Activity calls are given as the source filed them. The calls are words filed in the database; no cut-off is given here.

Legend:
Homo sapiens [1] = organism: Homo sapiens; assay: Selectivity index, ratio of IC50 for human HDAC2 to IC50 for human HDAC6
Homo sapiens [2] = organism: Homo sapiens; assay: Selectivity index, ratio of IC50 for human HDAC10 to IC50 for human HDAC6
[3] = molecular target: T1, Protein deacetylase HDAC6 (Homo sapiens, UniProt Q9UBN7); assay: Inhibition of human HDAC6 using RHKKAc peptide as substrate
T1 sequence (Q9UBN7 whole entry): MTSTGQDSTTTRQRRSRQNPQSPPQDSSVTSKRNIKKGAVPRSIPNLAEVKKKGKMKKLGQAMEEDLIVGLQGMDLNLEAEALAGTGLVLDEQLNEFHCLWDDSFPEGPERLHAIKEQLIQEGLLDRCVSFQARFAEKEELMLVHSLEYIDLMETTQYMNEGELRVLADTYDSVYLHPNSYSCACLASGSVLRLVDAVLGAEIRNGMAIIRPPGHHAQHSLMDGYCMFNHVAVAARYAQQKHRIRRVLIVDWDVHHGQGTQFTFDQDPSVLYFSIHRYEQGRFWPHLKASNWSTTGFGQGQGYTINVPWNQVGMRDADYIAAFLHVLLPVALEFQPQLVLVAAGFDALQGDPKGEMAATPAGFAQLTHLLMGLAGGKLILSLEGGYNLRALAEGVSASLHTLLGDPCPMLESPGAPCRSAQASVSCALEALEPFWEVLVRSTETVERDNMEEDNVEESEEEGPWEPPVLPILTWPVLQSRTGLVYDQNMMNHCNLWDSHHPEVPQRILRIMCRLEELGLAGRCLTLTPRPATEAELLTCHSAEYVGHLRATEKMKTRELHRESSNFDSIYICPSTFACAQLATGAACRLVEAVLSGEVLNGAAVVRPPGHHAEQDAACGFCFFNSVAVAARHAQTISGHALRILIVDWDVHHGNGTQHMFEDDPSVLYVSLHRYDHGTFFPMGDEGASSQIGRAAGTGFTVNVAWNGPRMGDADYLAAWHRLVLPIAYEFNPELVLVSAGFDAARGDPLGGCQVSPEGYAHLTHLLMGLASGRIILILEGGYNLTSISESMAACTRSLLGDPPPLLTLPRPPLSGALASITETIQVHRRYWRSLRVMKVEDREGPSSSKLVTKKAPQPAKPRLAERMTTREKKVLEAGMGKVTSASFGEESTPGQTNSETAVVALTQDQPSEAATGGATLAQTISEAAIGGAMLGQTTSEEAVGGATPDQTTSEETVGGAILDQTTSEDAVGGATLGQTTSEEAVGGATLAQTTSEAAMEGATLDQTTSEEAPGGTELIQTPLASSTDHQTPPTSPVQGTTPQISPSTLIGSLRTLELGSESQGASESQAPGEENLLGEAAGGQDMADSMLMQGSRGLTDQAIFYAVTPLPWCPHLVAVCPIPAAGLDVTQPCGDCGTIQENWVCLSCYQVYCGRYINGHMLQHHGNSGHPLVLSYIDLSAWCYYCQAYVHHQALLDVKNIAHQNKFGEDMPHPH

Histone deacetylase 1 = Histone deacetylase 1 (Homo sapiens, UniProt Q13547); assay: Inhibition of human HDAC1 using RHKKAc peptide as substrate
[4] = molecular target: T2, Protein deacetylase HDAC6 (Mus musculus) (UniProt Q9Z2V5); assay: Inhibition of HDAC6 in mouse Neuro-2a cells transfected with pCAX FLAG APP and pRK5-EGFP-Tau P301L plasmids assessed as inhibition of Tau P301L mutant phosphorylation at Ser396 residue at 1 uM after 24 hrs by Western blot analysis; type: cell-based
T2 sequence (whole entry): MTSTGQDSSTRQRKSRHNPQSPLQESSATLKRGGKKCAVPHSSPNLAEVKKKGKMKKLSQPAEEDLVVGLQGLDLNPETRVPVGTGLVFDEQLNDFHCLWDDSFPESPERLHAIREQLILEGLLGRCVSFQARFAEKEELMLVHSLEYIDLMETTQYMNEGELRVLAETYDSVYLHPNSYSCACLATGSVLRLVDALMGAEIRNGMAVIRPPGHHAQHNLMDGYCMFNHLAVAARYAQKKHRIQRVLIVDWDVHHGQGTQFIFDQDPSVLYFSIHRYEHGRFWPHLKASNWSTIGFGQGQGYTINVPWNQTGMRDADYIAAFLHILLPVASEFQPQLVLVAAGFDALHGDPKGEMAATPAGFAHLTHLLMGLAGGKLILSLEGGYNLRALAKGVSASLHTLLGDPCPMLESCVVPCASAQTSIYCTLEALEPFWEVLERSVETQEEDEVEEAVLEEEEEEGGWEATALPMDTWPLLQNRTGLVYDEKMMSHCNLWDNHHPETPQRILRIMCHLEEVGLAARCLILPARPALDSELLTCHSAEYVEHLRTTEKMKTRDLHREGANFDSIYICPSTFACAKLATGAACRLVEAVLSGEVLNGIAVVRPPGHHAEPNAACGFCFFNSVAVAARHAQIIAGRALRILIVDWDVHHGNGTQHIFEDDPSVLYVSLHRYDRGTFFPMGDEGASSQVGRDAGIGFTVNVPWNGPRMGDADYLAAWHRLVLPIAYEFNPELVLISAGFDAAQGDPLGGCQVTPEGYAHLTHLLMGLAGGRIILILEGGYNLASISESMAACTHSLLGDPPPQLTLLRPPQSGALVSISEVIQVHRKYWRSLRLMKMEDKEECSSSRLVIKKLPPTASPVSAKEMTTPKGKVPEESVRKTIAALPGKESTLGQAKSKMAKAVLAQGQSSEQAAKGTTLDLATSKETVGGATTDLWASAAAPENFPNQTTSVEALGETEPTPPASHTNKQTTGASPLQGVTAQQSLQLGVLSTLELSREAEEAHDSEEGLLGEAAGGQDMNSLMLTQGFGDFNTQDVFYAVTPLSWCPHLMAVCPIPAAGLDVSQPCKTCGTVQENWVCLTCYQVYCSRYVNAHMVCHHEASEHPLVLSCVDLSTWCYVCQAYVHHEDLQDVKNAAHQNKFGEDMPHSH
Procedure, shortened: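 SH-SY5Y or Neuro-2a cells cotransfected 24 h with pCAX APP695 and pRK5-EGFP-Tau P301L, then treated 24 h at 1 µM. 20 µg lysate protein immunoblotted for APP and phospho-tau Ser396/Ser404. Mean ± STD of three independent experiments; Student's t-test.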

Histone deacetylase 1, sequence (Q13547 whole entry): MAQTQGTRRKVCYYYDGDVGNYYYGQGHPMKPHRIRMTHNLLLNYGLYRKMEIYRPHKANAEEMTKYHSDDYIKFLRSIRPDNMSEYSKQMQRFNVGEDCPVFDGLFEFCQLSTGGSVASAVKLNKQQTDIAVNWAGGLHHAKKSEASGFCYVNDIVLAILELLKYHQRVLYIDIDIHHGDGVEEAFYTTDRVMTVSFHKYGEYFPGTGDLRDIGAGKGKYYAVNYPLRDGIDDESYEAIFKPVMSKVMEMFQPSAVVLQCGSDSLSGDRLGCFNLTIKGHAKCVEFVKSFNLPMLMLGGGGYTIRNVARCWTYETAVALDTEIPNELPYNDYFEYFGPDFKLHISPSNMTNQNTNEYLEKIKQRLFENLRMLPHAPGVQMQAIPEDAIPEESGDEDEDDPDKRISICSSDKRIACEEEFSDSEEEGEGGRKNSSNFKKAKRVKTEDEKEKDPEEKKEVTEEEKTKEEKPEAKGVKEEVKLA

| Ratio IC50 (Homo sapiens [1]) | Ratio IC50 (Homo sapiens [2]) | pIC50 [3] | pIC50 (Histone deacetylase 1) | inhibition [4] | SMILES |
| --- | --- | --- | --- | --- | --- |
| 312 | > 14900 | 8.17 | 5.32 | Active | O=C(NO)c1ccc(Cn2ccc3cc(C(=O)c4ccc(Cl)cc4)ccc32)cc1 |
| 552 | > 10800 | 8.03 | 5.48 | Active | O=C(NO)c1ccc(Cn2ccc3cc(C(=O)c4ccc(F)cc4)ccc32)cc1 |

| SMILES | Ratio IC50 (Homo sapiens [1]) | Ratio IC50 (Homo sapiens [2]) | pIC50 [3] | pIC50 (Histone deacetylase 1) | inhibition [4] |
| --- | --- | --- | --- | --- | --- |
| COc1ccc(C(=O)c2ccc3c(ccn3Cc3ccc(C(=O)NO)cc3)c2)cc1 | 145 | 15300 | 8.41 | 5.66 | Active |
